Among the data in ChEMBL document CHEMBL1250465, “A new metabotropic glutamate receptor agonist with in vivo anti-allodynic activity” (Bioorg Med Chem, 2010) are EC50, IC50 and Activity values, retold here.

Assay [1] has as its target T1, Metabotropic glutamate receptor 2 (Homo sapiens, UniProt Q14416). The assay is described as follows: Agonist activity at mGlu2 receptor expressed in CHO cells assessed as inhibition of forskolin-induced increase of cAMP level. The class given is functional, cell-based. The essentials:
(§1)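 CHO cells grown in DMEM GlutaMAX-I, 10% dialyzed FBS, 2.5 g/L L-proline, seeded 26,000/well 24 h before. After a 20 min, 37 °C preincubation in DPBS with 1 mM CaCl2, 1 mM MgCl2, 1 mM IBMX, compound plus 25 µM forskolin was given for 10 min at 37 °C. Stopped with ice-cold sodium acetate pH 6.2, 0.1% Triton X-100, 0.1 mM IBMX; cAMP by radioimmunoassay.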
On the technique in general: cAMP levels reflect the balance of adenylyl cyclase and phosphodiesterase activity.

For assay [2], the target named is Metabotropic glutamate receptor 4 (Homo sapiens, UniProt Q14833). Briefly: Agonist activity at mGlu4 receptor expressed in CHO cells assessed as inhibition of forskolin-induced increase of cAMP level. The class given is functional, cell-based. The essentials:
as §1

Assay [3] has as its target Metabotropic glutamate receptor 1 (Homo sapiens, UniProt Q13255). The assay is described as follows: Agonist activity at mGlu1 receptor expressed in CHO cells assessed as myo-[2-3H]Inositol turnover by scintillation counting. The class given is functional, cell-based. In short, it runs like this:
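CHO cells stably expressing receptor, washed with DPBS, preincubated 30 min at 37 °C in HBSS with 20 mM HEPES, 1 mM CaCl2, 1 mM MgCl2, 0.85 mg/mL LiCl, pH 7.4; compound added for 30 min at 37 °C. Stopped with ice-cold 10 mM formic acid, 30 min at 4 °C. [3H]IP measured with yttrium silicate SPA beads; counts per minute read.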

The target of another assay is Glutamate NMDA receptor. Briefly: Displacement of [3H]CGP39653 from NMDA receptor in Sprague-Dawley rat brain synaptic membranes after 60 mins. Format: cell membranes, Membrane. In short, it runs like this:
(§2)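 Adult male Sprague-Dawley rat cortex synaptic membranes, washed four times in ice-cold pH 7.4 buffer at about 0.4–0.5 mg protein/mL. AMPA: 5 nM [3H]AMPA in 30 mM Tris-HCl/2.5 mM CaCl2 with 100 mM KSCN. Kainate: 5 nM [3H]KAIN in 50 mM Tris-HCl. NMDA: 2 nM [3H]CGP39653 in 50 mM Tris-HCl/2.5 mM CaCl2. Nonspecific binding set with 1 mM (S)-Glu.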
In general terms: Loss of bound radioactivity is the signal in a displacement assay; it reports binding, not function.

Assay [4] is described as follows: Displacement of [3H]AMPA from AMPA receptor in Sprague-Dawley rat brain synaptic membranes after 30 mins. The class given is cell membranes, Membrane. The essentials:
as §2

Assay [5] concerns Rattus norvegicus. Briefly: Antiallodynic activity against von Frey hair mechanically stimulated neuropathic pain in Sprague-Dawley rat assessed as increase of response threshold at 50 nmol dosed intrathecally after 24 hrs relative to control. The class given is functional. The settings on record: in the assay text read “after 3 hrs” for “after 24 hrs”. In short, it runs like this: (§3)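 Male Sprague-Dawley rats with chronic constriction injury of the left sciatic nerve, dosed 16 days after surgery. Intrathecal dosing under isoflurane, with vehicle as control. Blinded von Frey testing of both hind paws before dosing and at 1, 3 and 24 h. 50% withdrawal threshold in g from a Gaussian integral psychometric fit by maximum likelihood; n = 6.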

Assay [6] relates to Rattus norvegicus. The assay is described as follows: Antiallodynic activity against von Frey hair mechanically stimulated neuropathic pain in Sprague-Dawley rat assessed as increase of response threshold at 500 nmol dosed intrathecally after 1 hr. Format: functional, organism-based. The essentials:
as §3

In assay [7] the test system is Rattus norvegicus. The assay is described as follows: Antiallodynic activity against von Frey hair mechanically stimulated neuropathic pain in Sprague-Dawley rat assessed as increase of response threshold at 500 nmol dosed intrathecally after 3 hrs relative to control. The class given is functional. In short, it runs like this:
as §3

A short description of assay [8]: Displacement of [3H]KAIN from kainate receptor in Sprague-Dawley rat brain synaptic membranes after 60 mins. Format: cell membranes, Membrane. In short, it runs like this: as §2
The test system of assay [9] is Rattus norvegicus. The assay is described as follows: Antiallodynic activity against von Frey hair mechanically stimulated neuropathic pain in Sprague-Dawley rat assessed as increase of response threshold at 250 nmol dosed intrathecally after 24 hrs relative to control. The class given is functional. The settings on record: in the assay text read “after 3 hrs” for “after 24 hrs”. In short, it runs like this: as §3

Assay [10] relates to Rattus norvegicus. The assay is described as follows: Antiallodynic activity against von Frey hair mechanically stimulated neuropathic pain in Sprague-Dawley rat assessed as increase of response threshold at 500 nmol dosed intrathecally after 24 hrs. The class given is functional, organism-based. The essentials:
as §3

For assay [11], the system named is Rattus norvegicus. Briefly: Antiallodynic activity against von Frey hair mechanically stimulated neuropathic pain in intrathecally dosed Sprague-Dawley rat assessed as increase of response threshold after 3 hrs. Format: functional, organism-based. In short, it runs like this: as §3
In assay [12] the target is T1, Metabotropic glutamate receptor 2. The assay is described as follows: Antagonist activity at mGlu2 receptor expressed in CHO cells assessed as increase of cAMP level. Format: functional, cell-based.

Calls of active or inactive are those of the source. Where only a bound is given, the exact number is not on record here.

Metabotropic glutamate receptor 1, sequence (Q13255 whole entry): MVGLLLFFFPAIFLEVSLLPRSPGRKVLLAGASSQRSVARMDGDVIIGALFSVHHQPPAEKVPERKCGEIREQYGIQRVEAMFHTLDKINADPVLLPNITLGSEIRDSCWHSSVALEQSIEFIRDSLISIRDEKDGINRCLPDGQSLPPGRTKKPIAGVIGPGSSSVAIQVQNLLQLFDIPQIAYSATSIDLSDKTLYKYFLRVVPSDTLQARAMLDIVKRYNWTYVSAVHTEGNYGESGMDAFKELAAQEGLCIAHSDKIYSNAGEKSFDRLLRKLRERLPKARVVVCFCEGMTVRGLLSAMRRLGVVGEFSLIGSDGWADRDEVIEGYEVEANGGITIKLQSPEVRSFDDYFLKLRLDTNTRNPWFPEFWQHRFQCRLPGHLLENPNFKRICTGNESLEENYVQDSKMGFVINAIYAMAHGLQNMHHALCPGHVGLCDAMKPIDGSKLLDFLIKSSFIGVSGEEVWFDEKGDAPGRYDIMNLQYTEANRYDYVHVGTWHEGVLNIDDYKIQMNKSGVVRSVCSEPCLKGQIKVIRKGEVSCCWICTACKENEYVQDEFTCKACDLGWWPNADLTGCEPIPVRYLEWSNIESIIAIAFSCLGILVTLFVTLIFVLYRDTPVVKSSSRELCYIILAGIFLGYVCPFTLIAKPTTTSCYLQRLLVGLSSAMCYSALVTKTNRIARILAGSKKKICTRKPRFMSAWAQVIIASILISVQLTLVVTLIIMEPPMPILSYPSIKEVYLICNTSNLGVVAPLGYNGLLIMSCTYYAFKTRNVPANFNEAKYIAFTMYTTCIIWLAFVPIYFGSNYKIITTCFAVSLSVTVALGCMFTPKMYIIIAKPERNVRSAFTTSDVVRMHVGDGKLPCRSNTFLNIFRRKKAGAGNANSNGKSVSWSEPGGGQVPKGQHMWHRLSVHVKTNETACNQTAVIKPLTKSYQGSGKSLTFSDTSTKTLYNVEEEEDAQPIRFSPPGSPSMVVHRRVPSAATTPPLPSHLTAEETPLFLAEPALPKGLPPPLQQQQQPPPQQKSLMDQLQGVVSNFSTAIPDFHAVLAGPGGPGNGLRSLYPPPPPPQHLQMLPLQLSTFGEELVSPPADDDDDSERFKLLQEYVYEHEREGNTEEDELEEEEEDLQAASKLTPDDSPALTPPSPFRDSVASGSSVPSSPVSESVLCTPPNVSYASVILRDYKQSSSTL
Metabotropic glutamate receptor 4, sequence (Q14833 whole entry): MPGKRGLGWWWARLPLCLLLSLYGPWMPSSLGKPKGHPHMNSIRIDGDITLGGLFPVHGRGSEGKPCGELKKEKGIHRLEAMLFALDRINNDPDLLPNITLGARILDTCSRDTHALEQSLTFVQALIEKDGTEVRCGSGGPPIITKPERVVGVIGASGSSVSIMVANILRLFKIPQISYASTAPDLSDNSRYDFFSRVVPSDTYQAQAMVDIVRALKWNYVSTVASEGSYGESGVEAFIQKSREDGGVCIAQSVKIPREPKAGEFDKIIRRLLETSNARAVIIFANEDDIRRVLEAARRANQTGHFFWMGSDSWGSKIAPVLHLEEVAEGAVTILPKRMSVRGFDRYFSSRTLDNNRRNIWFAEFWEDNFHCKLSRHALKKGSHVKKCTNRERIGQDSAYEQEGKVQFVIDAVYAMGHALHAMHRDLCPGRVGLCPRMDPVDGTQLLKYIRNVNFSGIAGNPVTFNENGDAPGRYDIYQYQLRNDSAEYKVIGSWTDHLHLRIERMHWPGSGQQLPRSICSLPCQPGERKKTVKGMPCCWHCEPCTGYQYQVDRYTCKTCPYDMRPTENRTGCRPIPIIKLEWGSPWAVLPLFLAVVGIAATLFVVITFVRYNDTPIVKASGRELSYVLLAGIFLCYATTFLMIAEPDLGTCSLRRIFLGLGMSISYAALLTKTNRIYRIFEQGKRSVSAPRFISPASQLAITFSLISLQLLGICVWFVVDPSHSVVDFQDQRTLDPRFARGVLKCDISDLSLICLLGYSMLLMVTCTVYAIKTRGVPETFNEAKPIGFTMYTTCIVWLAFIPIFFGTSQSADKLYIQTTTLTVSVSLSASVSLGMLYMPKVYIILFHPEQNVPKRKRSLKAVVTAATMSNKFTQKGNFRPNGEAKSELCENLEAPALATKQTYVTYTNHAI
T1 sequence (Q14416 whole entry): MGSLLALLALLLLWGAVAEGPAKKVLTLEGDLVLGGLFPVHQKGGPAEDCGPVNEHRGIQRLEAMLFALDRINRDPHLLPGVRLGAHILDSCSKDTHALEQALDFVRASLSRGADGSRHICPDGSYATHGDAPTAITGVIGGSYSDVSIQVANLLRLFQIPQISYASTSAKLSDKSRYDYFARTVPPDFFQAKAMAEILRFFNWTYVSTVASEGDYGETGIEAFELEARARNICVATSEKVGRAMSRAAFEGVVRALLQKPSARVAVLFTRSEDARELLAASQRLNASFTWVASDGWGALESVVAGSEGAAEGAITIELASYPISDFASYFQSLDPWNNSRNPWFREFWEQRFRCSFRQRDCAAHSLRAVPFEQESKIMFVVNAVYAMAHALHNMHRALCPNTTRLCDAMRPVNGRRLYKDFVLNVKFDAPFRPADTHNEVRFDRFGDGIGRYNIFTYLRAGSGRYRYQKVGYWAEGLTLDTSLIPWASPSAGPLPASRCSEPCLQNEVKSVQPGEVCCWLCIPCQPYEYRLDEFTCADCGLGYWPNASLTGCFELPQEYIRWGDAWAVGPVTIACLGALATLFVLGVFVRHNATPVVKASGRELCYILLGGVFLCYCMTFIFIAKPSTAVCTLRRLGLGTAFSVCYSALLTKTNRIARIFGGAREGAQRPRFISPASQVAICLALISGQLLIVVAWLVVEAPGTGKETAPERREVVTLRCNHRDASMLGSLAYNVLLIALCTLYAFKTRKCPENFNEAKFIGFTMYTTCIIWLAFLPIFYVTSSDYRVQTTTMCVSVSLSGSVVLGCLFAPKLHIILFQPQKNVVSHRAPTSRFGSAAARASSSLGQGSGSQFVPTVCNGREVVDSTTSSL

For `C[C@H]1[C@H](C(=O)O)[C@H]1[C@H](N)C(=O)O` (racemic), the concentration for a half-maximal effect (EC50) was 0.01 µM in [1], greater than 100 µM in assay [2] and greater than 100 µM in assay [3].

Consider `N[C@H](C(=O)O)[C@@H]1[C@@H](C(=O)O)[C@@H]1C1CC1` (racemic), for which the IC50 (on Glutamate NMDA receptor; in assay [4]; in assay [8]) was greater than 100 µM each time. Moreover, the Activity in the assay on Rattus norvegicus [5] is 5 g; in the assay with Rattus norvegicus [7], 10 g; in the assay with Rattus norvegicus [9] it was 7.5 g; with Rattus norvegicus [11], “Dose-dependent effect”. The EC50 was 0.05 µM in assay [1], greater than 100 µM in [2] and greater than 100 µM in assay [3]. The result in the assay on Rattus norvegicus [6] was Active. Moreover, the result with Rattus norvegicus [10] was inactive.

For the molecule `N[C@H](C(=O)O)[C@@H]1[C@@H](C(=O)O)[C@@H]1C1CCCCC1` (racemic), the IC50 is greater than 100 µM at Glutamate NMDA receptor, greater than 100 µM in [4], greater than 100 µM in [8] and 62 µM in [12]. The EC50 in assay [2] and in assay [3] was greater than 100 µM each time.

What is called EC50 is the concentration that produces a half-maximal response. The IC50 is the point on the concentration scale where inhibition reaches its midpoint.
